# Data reported in PubChem BioAssay.
# Active and inactive are the calls of the source.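 How the source made its calls, unless noted: active means primary screen active whose calcium signal fell more than 3 SD beyond the full-serotonin control mean in both duplicate plates; inactive means the rest.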
# Tested on: not listed separately
# Experiment: serotonin-gated TRPC4 signal block – cell-based, second counter screen, HEK293 TRPC4/5HT1a, Fluo-4, counter-screen for TRPC4 inhibitor project, confirmation (AID 434978);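 further: serotonin given first at submaximal then at maximal dose after compound preincubation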
# Settings: Fluo-4 calcium flux, at 10 µM, serotonin added to trigger calcium flux; stronger effect = higher value
# Method in brief: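 Test system: HEK293 cells stably co-expressing TRPC4 channel and 5HT1a serotonin receptor / Schedule: three 110 s phases (compound, two serotonin additions) / Measured by: kinetic Fluo-4 fluorescence readout of calcium flux / Benchmarks: maximal serotonin stimulation controls / Repeats: duplicate plates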
row,Structure (SMILES),outcome
1,CCCCN(CC)CCNC(=O)Cn1cc2c(n1)-c1c(oc(C(=O)N3CCCC3)c1C)CC2,inactive
2,Cc1ccc(NC(=S)NC2CC3CCC(C2)N3Cc2ccco2)c(C)c1 (stereo not drawn),inactive
3,COc1ccc(N2CCN(Cc3nc4ccccc4n3C)CC2)cc1,inactive
4,CCC(=O)NC(C)C(c1cccs1)N1CCN(c2ccccc2)CC1 (stereo not drawn),inactive
5,CC(=O)n1cc([C@H]2C=C(C(=O)NCc3ccccc3)O[C@@H](OCc3ccc(CO)cc3)C2)c2ccccc21,inactive
6,CCN1CCCC1CNC(=O)c1cc2c(OC)cccc2[nH]1 (stereo not drawn),inactive
7,COc1ccc(F)cc1CN1CCN(C(=O)CCC(=O)Nc2nnc(C(C)C)s2)CC1,inactive
8,CN(CCOc1ccc(Br)cc1)CC(O)c1ccccc1 (stereo not drawn),inactive
9,CCN1CCN(c2c(Cl)cccc2NC(=O)c2ccc([N+](=O)[O-])cc2)CC1,inactive
10,CCn1c(=O)c(C(=O)NNC(=O)c2ccccc2F)c(O)c2ccccc21,inactive
11,CN1C(CC(=O)Nc2ccc(Br)cc2)c2ccccc2CC1(C)C (stereo not drawn),inactive
12,COc1ccc(C(CNCC(O)COc2c(C)ccc(C)c2C)N(C)C)cc1 (stereo not drawn),inactive
13,COc1ccc(C(CNC(=O)C(Cc2ccccc2)NC(N)=O)N(C)C)cc1 (stereo not drawn),inactive
14,CCCN(CCC)CCNC(=O)CCC(=O)Nc1ccc2nc(N3CCOCC3)cc(C)c2c1,inactive
15,Fc1ccc(NC(=S)NCCc2ccccn2)cc1,inactive
16,Cc1noc(C)c1CCC(=O)NC1CCCN(Cc2ccc(CC(C)C)cc2)C1 (stereo not drawn),inactive
17,COc1ccc(C(CCNCc2ccc(N(C)C)cc2)c2ccccc2)cc1 (stereo not drawn),inactive
18,COc1ccc(-c2nn(-c3ccccc3C)cc2CNCc2cccnc2)cc1F,inactive
19,CN(C)C(CNC(=O)c1cccc(S(=O)(=O)N(C)C)c1)c1ccccc1 (stereo not drawn),inactive
20,Nc1c(C(=O)c2ccccc2)sc2nsc(SCCN3CCCC3)c12,inactive

row,Structure (SMILES),outcome
1,CC1CC(C)CN(CCCNC(=O)c2ccc3c(c2)N(Cc2ccccc2)C(=O)c2ccccc2S3=O)C1 (stereo not drawn),inactive
2,CN(C)c1ccc(C(CNC(=O)Cc2cccc3ccccc23)N(C)C)cc1 (stereo not drawn),inactive
3,Cc1csc2c(N3CCN(C(=S)Nc4ccc(C(F)(F)F)cc4)CC3)ncnc12,inactive
4,O=S(=O)(NCCc1csc(-c2ccccc2)n1)c1cccnc1,inactive
5,COc1ccc(-c2nc(CSCC(=O)NC3CCN(Cc4ccccc4)CC3)c(C)o2)cc1OC,inactive
6,NC(N)=NN=C1CCCCCCCCCCC1,inactive
7,CCn1c(CN2CCN(Cc3ccc(C)cc3)C(CCO)C2)nc2ccccc21 (stereo not drawn),inactive
8,COc1ccc(C(CNc2nc(-c3cccnc3)nc3ccccc23)N(C)C)cc1 (stereo not drawn),inactive
9,Cc1ccc(Cn2c(SCCN3CCCCC3)nc3c2c(=O)n(C)c(=O)n3C)cc1,inactive
10,COc1ccc(C(CNC(=O)CCOc2ccccc2)N(C)C)cc1 (stereo not drawn),inactive
11,CCOC(=O)C1(CCOc2ccccc2)CCN(Cc2cc(OC)ccc2OC)CC1,inactive
12,Cc1cccc(NC(=S)NCC(c2ccccc2)N(C)C)c1 (stereo not drawn),inactive
13,CC(C)n1cnc2c(N(C)c3ccccc3)nc(N(CCN(C)C)Cc3ccccc3)nc21,inactive
14,CC(CN1CCCC(C(N)=O)C1)c1ccccc1 (stereo not drawn),inactive
15,O=c1c(Cc2ccc(F)cc2)c(O)ccn1CCc1cnc[nH]1,inactive
16,Cc1c(Cl)cccc1NC(=S)NCC(c1cccnc1)N(C)C (stereo not drawn),inactive
17,COc1ccc(C(CNC(=O)c2ccc3c(c2)OCCO3)N(C)C)cc1 (stereo not drawn),inactive
18,O=C(NC1CCCN(Cc2ccc(Cl)cc2)C1)C1CCC1 (stereo not drawn),inactive
19,CN(C)c1ccc(-c2sc(Nc3ccccc3)n[n+]2-c2ccc(F)cc2)cc1,inactive

# Tested on: TRPC4 (mouse), co-expressed with 5HT1a in HEK293
# Experiment: enhancement of serotonin-evoked TRPC4 response – cell-based, second counter screen, HEK293 TRPC4/5HT1a, Fluo-4, counter-screen for TRPC4 potentiator project, confirmation (AID 434979;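 active means signal rise over 3 SD above mean of control wells given weak agonist, in both repeats and first screen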)
# Settings: Fluo-4 calcium flux, at 10 µM, serotonin added at its EC20 dose; stronger effect = higher value
Structure (SMILES),outcome,potentiation
CCCCN(CC)CCNC(=O)Cn1cc2c(n1)-c1c(oc(C(=O)N3CCCC3)c1C)CC2,inactive,–
Cc1ccc(NC(=S)NC2CC3CCC(C2)N3Cc2ccco2)c(C)c1 (stereo not drawn),inactive,–
COc1ccc(N2CCN(Cc3nc4ccccc4n3C)CC2)cc1,inactive,–
CCC(=O)NC(C)C(c1cccs1)N1CCN(c2ccccc2)CC1 (stereo not drawn),inactive,–
CC(=O)n1cc([C@H]2C=C(C(=O)NCc3ccccc3)O[C@@H](OCc3ccc(CO)cc3)C2)c2ccccc21,inactive,–
CCN1CCCC1CNC(=O)c1cc2c(OC)cccc2[nH]1 (stereo not drawn),inactive,–
COc1ccc(F)cc1CN1CCN(C(=O)CCC(=O)Nc2nnc(C(C)C)s2)CC1,inactive,–
CN(CCOc1ccc(Br)cc1)CC(O)c1ccccc1 (stereo not drawn),inactive,–
CCN1CCN(c2c(Cl)cccc2NC(=O)c2ccc([N+](=O)[O-])cc2)CC1,inactive,–
CCn1c(=O)c(C(=O)NNC(=O)c2ccccc2F)c(O)c2ccccc21,inactive,–
CN1C(CC(=O)Nc2ccc(Br)cc2)c2ccccc2CC1(C)C (stereo not drawn),inactive,–
COc1ccc(C(CNCC(O)COc2c(C)ccc(C)c2C)N(C)C)cc1 (stereo not drawn),inactive,–
COc1ccc(C(CNC(=O)C(Cc2ccccc2)NC(N)=O)N(C)C)cc1 (stereo not drawn),inactive,–
CCCN(CCC)CCNC(=O)CCC(=O)Nc1ccc2nc(N3CCOCC3)cc(C)c2c1,inactive,–
Fc1ccc(NC(=S)NCCc2ccccn2)cc1,inactive,–
Cc1noc(C)c1CCC(=O)NC1CCCN(Cc2ccc(CC(C)C)cc2)C1 (stereo not drawn),inactive,–
COc1ccc(C(CCNCc2ccc(N(C)C)cc2)c2ccccc2)cc1 (stereo not drawn),inactive,–
COc1ccc(-c2nn(-c3ccccc3C)cc2CNCc2cccnc2)cc1F,inactive,–
CN(C)C(CNC(=O)c1cccc(S(=O)(=O)N(C)C)c1)c1ccccc1 (stereo not drawn),inactive,–
Nc1c(C(=O)c2ccccc2)sc2nsc(SCCN3CCCC3)c12,inactive,–

Structure (SMILES),outcome,potentiation
CC1CC(C)CN(CCCNC(=O)c2ccc3c(c2)N(Cc2ccccc2)C(=O)c2ccccc2S3=O)C1 (stereo not drawn),inactive,–
CN(C)c1ccc(C(CNC(=O)Cc2cccc3ccccc23)N(C)C)cc1 (stereo not drawn),inactive,–
Cc1csc2c(N3CCN(C(=S)Nc4ccc(C(F)(F)F)cc4)CC3)ncnc12,inactive,–
O=S(=O)(NCCc1csc(-c2ccccc2)n1)c1cccnc1,inactive,–
COc1ccc(-c2nc(CSCC(=O)NC3CCN(Cc4ccccc4)CC3)c(C)o2)cc1OC,inactive,–
NC(N)=NN=C1CCCCCCCCCCC1,inactive,–
CCn1c(CN2CCN(Cc3ccc(C)cc3)C(CCO)C2)nc2ccccc21 (stereo not drawn),inactive,–
COc1ccc(C(CNc2nc(-c3cccnc3)nc3ccccc23)N(C)C)cc1 (stereo not drawn),inactive,–
Cc1ccc(Cn2c(SCCN3CCCCC3)nc3c2c(=O)n(C)c(=O)n3C)cc1,–,81% (active)
COc1ccc(C(CNC(=O)CCOc2ccccc2)N(C)C)cc1 (stereo not drawn),inactive,–
CCOC(=O)C1(CCOc2ccccc2)CCN(Cc2cc(OC)ccc2OC)CC1,inactive,–
Cc1cccc(NC(=S)NCC(c2ccccc2)N(C)C)c1 (stereo not drawn),inactive,–
CC(C)n1cnc2c(N(C)c3ccccc3)nc(N(CCN(C)C)Cc3ccccc3)nc21,inactive,–
CC(CN1CCCC(C(N)=O)C1)c1ccccc1 (stereo not drawn),inactive,–
O=c1c(Cc2ccc(F)cc2)c(O)ccn1CCc1cnc[nH]1,inactive,–
Cc1c(Cl)cccc1NC(=S)NCC(c1cccnc1)N(C)C (stereo not drawn),inactive,–
COc1ccc(C(CNC(=O)c2ccc3c(c2)OCCO3)N(C)C)cc1 (stereo not drawn),inactive,–
O=C(NC1CCCN(Cc2ccc(Cl)cc2)C1)C1CCC1 (stereo not drawn),inactive,–
CN(C)c1ccc(-c2sc(Nc3ccccc3)n[n+]2-c2ccc(F)cc2)cc1,inactive,–
